Measured values as given in ChEMBL document CHEMBL3244044, “Synthesis and antitumor activity of halogen-substituted 4-(3,3-dimethyl-1-triazeno)quinolines” (J Med Chem, 1978).

Legend:
P388 [1] = assay: Antitumor activity against mouse P388 cells allografted mouse assessed as host survival at 20 mg/kg, ip qd for 9 days relative to control; type: functional; conditions: route intraperitoneal
Method in brief: (§1)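 NCI protocol: groups of five to ten mice inoculated ip with approximately 10^6 P-388 or L1210 cells. Drug given over a range of dose levels starting 24 h after implantation, once daily for 9 consecutive days. Survival expressed as %T/C = (average survival of treated)/(average survival of control) × 100.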

P388 [2] = assay: Antitumor activity against mouse P388 cells allografted mouse assessed as host survival at 10 mg/kg, ip qd for 9 days relative to control; type: functional; conditions: route intraperitoneal; method in brief: as §1
Mus musculus [3] = assay: Toxicity in mouse P388 cells allografted mouse at 30 mg/kg, ip qd for 9 days; type: organism-based; design: dose 30 mg/kg, route intraperitoneal; conditions: in vivo, 216 h
Method in brief: (§2)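 NCI protocol. Groups of five to ten mice were inoculated intraperitoneally with about 10^6 tumor cells. Drug was given ip once daily for 9 consecutive days, starting 24 h after tumor implantation, over a range of dose levels. Toxicity was read as the average body weight change at the end of drug treatment.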

Mus musculus [4] = assay: Toxicity in mouse L1210 cells allografted mouse at 30 mg/kg, ip qd for 9 days; type: organism-based; design: dose 30 mg/kg, route intraperitoneal; conditions: in vivo, 216 h
Method in brief: (§3)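 Groups of five to ten mice were inoculated ip with about 10^6 L1210 cells and dosed once daily for 9 consecutive days beginning 24 h post-implantation. Toxicity was taken as the average body weight change at the end of drug treatment.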

L1210 [5] = assay: Antitumor activity against mouse L1210 cells allografted mouse assessed as host survival at 20 mg/kg, ip qd for 9 days relative to control; type: functional; conditions: route intraperitoneal; method in brief: as §1
P388 [6] = assay: Antitumor activity against mouse P388 cells allografted mouse assessed as host survival at 30 mg/kg, ip qd for 9 days relative to control; type: functional; conditions: route intraperitoneal; method in brief: as §1
Mus musculus [7] = assay: Toxicity in mouse P388 cells allografted mouse at 10 mg/kg, ip qd for 9 days; type: organism-based; design: dose 10 mg/kg, route intraperitoneal; conditions: in vivo, 216 h; method in brief: as §2
Mus musculus [8] = assay: Toxicity in mouse L1210 cells allografted mouse at 20 mg/kg, ip qd for 9 days; type: organism-based; design: dose 20 mg/kg, route intraperitoneal; conditions: in vivo, 216 h; method in brief: as §3
[9] = Binding affinity to synthetic melanin at 5.8 mg/100 mL after 15 mins by UV-spectroscopic analysis; type: physicochemical; conditions: 0.25 h
Method in brief: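 Synthetic melanin was made from DL-Dopa with tyrosinase in 0.1 M phosphate pH 6.6 at 37 °C for 4 h. Melanin suspension (1.1 mg dry weight) was mixed with phosphate buffer (0.05 M, pH 6.4, 5% Me2SO), water, and 1 mL of drug solution (5.8 mg/100 mL). The mixture was shaken 15 min at room temperature and filtered. Unbound drug in the filtrate was measured by UV against a drug-free blank.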

Mus musculus [10] = assay: Toxicity in mouse P388 cells allografted mouse at 20 mg/kg, ip qd for 9 days; type: organism-based; design: dose 20 mg/kg, route intraperitoneal; conditions: in vivo, 216 h; method in brief: as §2
L1210 [11] = assay: Antitumor activity against mouse L1210 cells allografted mouse assessed as host survival at 30 mg/kg, ip qd for 9 days relative to control; type: functional; conditions: route intraperitoneal; method in brief: as §1
Mus musculus [12] = assay: Toxicity in mouse B16 cells allografted mouse at 40 mg/kg, ip qd for 9 days; type: organism-based; design: dose 40 mg/kg, route intraperitoneal; conditions: in vivo, 216 h
Method in brief: (§4)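 Mice bearing B16 melanoma, dosed ip once daily for 9 days from 24 h after tumor implantation. Toxicity is recorded as the average body weight change at the end of drug treatment.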

Mus musculus [13] = assay: Toxicity in mouse P388 cells allografted mouse at 50 mg/kg, ip qd for 9 days; type: organism-based; design: dose 50 mg/kg, route intraperitoneal; conditions: in vivo, 216 h; method in brief: as §2
B16 [14] = assay: Antitumor activity against mouse B16 cells allografted mouse assessed as host survival at 40 mg/kg, ip qd for 9 days relative to control; type: functional; conditions: route intraperitoneal
Method in brief: (§5)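 B16 melanoma-bearing mice given drug ip once daily for 9 days, starting 24 h after tumor implantation. Read-out is average survival in days, expressed as %T/C = (average survival of treated mice)/(average survival of control mice) × 100.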

P388 [15] = assay: Antitumor activity against mouse P388 cells allografted mouse assessed as host survival at 40 mg/kg, ip qd for 9 days relative to control; type: functional; conditions: route intraperitoneal; method in brief: as §1
Mus musculus [16] = assay: Toxicity in mouse L1210 cells allografted mouse at 40 mg/kg, ip qd for 9 days; type: organism-based; design: dose 40 mg/kg, route intraperitoneal; conditions: in vivo, 216 h; method in brief: as §3
P388 [17] = assay: Antitumor activity against mouse P388 cells allografted mouse assessed as host survival at 50 mg/kg, ip qd for 9 days relative to control; type: functional; conditions: route intraperitoneal; method in brief: as §1
B16 [18] = assay: Antitumor activity against mouse B16 cells allografted mouse assessed as host survival at 24 mg/kg, ip qd for 9 days relative to control; type: functional; conditions: route intraperitoneal; method in brief: as §5
Mus musculus [19] = assay: Toxicity in mouse B16 cells allografted mouse at 66.7 mg/kg, ip qd for 9 days; type: organism-based; design: dose 66.7 mg/kg, route intraperitoneal; conditions: in vivo, 216 h; method in brief: as §4
Mus musculus [20] = assay: Toxicity in mouse B16 cells allografted mouse at 24 mg/kg, ip qd for 9 days; type: organism-based; design: dose 24 mg/kg, route intraperitoneal; conditions: in vivo, 216 h; method in brief: as §4
Mus musculus [21] = assay: Toxicity in mouse P388 cells allografted mouse at 40 mg/kg, ip qd for 9 days; type: organism-based; design: dose 40 mg/kg, route intraperitoneal; conditions: in vivo, 216 h; method in brief: as §2
B16 [22] = assay: Antitumor activity against mouse B16 cells allografted mouse assessed as host survival at 66.7 mg/kg, ip qd for 9 days relative to control; type: functional; conditions: route intraperitoneal; method in brief: as §5
L1210 [23] = assay: Antitumor activity against mouse L1210 cells allografted mouse assessed as host survival at 40 mg/kg, ip qd for 9 days relative to control; type: functional; conditions: route intraperitoneal; method in brief: as §1
Mus musculus [24] = assay: Toxicity in mouse B16 cells allografted mouse at 30 mg/kg, ip qd for 9 days; type: organism-based; design: dose 30 mg/kg, route intraperitoneal; conditions: in vivo, 216 h; method in brief: as §4
Mus musculus [25] = assay: Toxicity in mouse B16 cells allografted mouse at 18 mg/kg, ip qd for 9 days; type: organism-based; design: dose 18 mg/kg, route intraperitoneal; conditions: in vivo, 216 h; method in brief: as §4
B16 [26] = assay: Antitumor activity against mouse B16 cells allografted mouse assessed as host survival at 50 mg/kg, ip qd for 9 days relative to control; type: functional; conditions: route intraperitoneal; method in brief: as §5
B16 [27] = assay: Antitumor activity against mouse B16 cells allografted mouse assessed as host survival at 30 mg/kg, ip qd for 9 days relative to control; type: functional; conditions: route intraperitoneal; method in brief: as §5
Mus musculus [28] = assay: Toxicity in mouse B16 cells allografted mouse at 50 mg/kg, ip qd for 9 days; type: organism-based; design: dose 50 mg/kg, route intraperitoneal; conditions: in vivo, 216 h; method in brief: as §4
B16 [29] = assay: Antitumor activity against mouse B16 cells allografted mouse assessed as host survival at 18 mg/kg, ip qd for 9 days relative to control; type: functional; conditions: route intraperitoneal; method in brief: as §5
Mus musculus [30] = assay: Toxicity in mouse L1210 cells allografted mouse at 90 mg/kg, ip qd for 9 days; type: organism-based; design: dose 90 mg/kg, route intraperitoneal; conditions: in vivo, 216 h; method in brief: as §2
Mus musculus [31] = assay: Toxicity in mouse P388 cells allografted mouse at 80 mg/kg, ip qd for 9 days; type: organism-based; design: dose 80 mg/kg, route intraperitoneal; conditions: in vivo, 216 h; method in brief: as §2
Mus musculus [32] = assay: Toxicity in mouse L1210 cells allografted mouse at 70 mg/kg, ip qd for 9 days; type: organism-based; design: dose 70 mg/kg, route intraperitoneal; conditions: in vivo, 216 h; method in brief: as §3
L1210 [33] = assay: Antitumor activity against mouse L1210 cells allografted mouse assessed as host survival at 90 mg/kg, ip qd for 9 days relative to control; type: functional; conditions: route intraperitoneal; method in brief: as §1
Mus musculus [34] = assay: Toxicity in mouse P388 cells allografted mouse at 60 mg/kg, ip qd for 9 days; type: organism-based; design: dose 60 mg/kg, route intraperitoneal; conditions: in vivo, 216 h; method in brief: as §2
L1210 [35] = assay: Antitumor activity against mouse L1210 cells allografted mouse assessed as host survival at 80 mg/kg, ip qd for 9 days relative to control; type: functional; conditions: route intraperitoneal; method in brief: as §1
L1210 [36] = assay: Antitumor activity against mouse L1210 cells allografted mouse assessed as host survival at 70 mg/kg, ip qd for 9 days relative to control; type: functional; conditions: route intraperitoneal; method in brief: as §1
P388 [37] = assay: Antitumor activity against mouse P388 cells allografted mouse assessed as host survival at 60 mg/kg, ip qd for 9 days relative to control; type: functional; conditions: route intraperitoneal; method in brief: as §1
P388 [38] = assay: Antitumor activity against mouse P388 cells allografted mouse assessed as host survival at 80 mg/kg, ip qd for 9 days relative to control; type: functional; conditions: route intraperitoneal; method in brief: as §1
Mus musculus [39] = assay: Toxicity in mouse L1210 cells allografted mouse at 80 mg/kg, ip qd for 9 days; type: organism-based; design: dose 80 mg/kg, route intraperitoneal; conditions: in vivo, 216 h; method in brief: as §2

CN(C)/N=N\c1ccnc2ccc(Cl)cc12
T/C (P388 [1]): 139% | T/C (P388 [2]): 129% | Activity (Mus musculus [3]): -12.9% | Activity (Mus musculus [4]): -10% | T/C (L1210 [5]): 146% | T/C (P388 [6]): 137% | Activity (Mus musculus [7]): -3.1% | Activity (Mus musculus [8]): 1% | Activity [9]: 41% | Activity (Mus musculus [10]): 0.8% | T/C (L1210 [11]): 156%

CN(C)/N=N\c1ccnc2c(Br)cccc12
T/C (P388 [1]): 109% | Activity (Mus musculus [12]): -3% | Activity (Mus musculus [3]): 4.8% | Activity (Mus musculus [13]): -5% | Activity (Mus musculus [4]): 6.1% | Survival (B16 [14]): 19 days | T/C (B16 [14]): 90% | T/C (P388 [15]): 125% | Activity (Mus musculus [16]): -5.9% | T/C (P388 [17]): 117% | Survival (B16 [18]): 20.3 days | T/C (B16 [18]): 97% | Activity (Mus musculus [19]): -3.7% | Activity (Mus musculus [20]): -1.1% | T/C (P388 [6]): 113% | Activity (Mus musculus [21]): -3.3% | Activity [9]: 48.1% | Survival (B16 [22]): 21.3 days | T/C (B16 [22]): 101% | Activity (Mus musculus [10]): 16% | T/C (L1210 [23]): 144% | T/C (L1210 [11]): 137%

CN(C)/N=N\c1ccnc2c(Cl)cccc12
T/C (P388 [1]): 172% | Activity (Mus musculus [24]): -2.9% | Activity (Mus musculus [25]): -0.3% | Activity (Mus musculus [3]): -15% | Activity (Mus musculus [4]): 0% | Activity (Mus musculus [16]): -4.9% | Survival (B16 [26]): 20.8 days | T/C (B16 [26]): 99% | Survival (B16 [27]): 21.3 days | T/C (B16 [27]): 101% | Activity (Mus musculus [28]): -3.9% | T/C (P388 [6]): 167% | Activity [9]: 56.4% | Activity (Mus musculus [10]): -2.1% | T/C (L1210 [23]): 155% | Survival (B16 [29]): 21.6 days | T/C (B16 [29]): 103% | T/C (L1210 [11]): 165%

CN(C)/N=N\c1ccnc2ccc(I)cc12
Activity (Mus musculus [30]): -6.4% | Activity (Mus musculus [31]): 7.1% | T/C (P388 [15]): 117% | Activity (Mus musculus [32]): -23.8% | T/C (L1210 [33]): 158% | Activity (Mus musculus [34]): 2.6% | T/C (L1210 [35]): 160% | T/C (L1210 [36]): 148% | Activity (Mus musculus [21]): 10.5% | T/C (P388 [37]): 133% | Activity [9]: 60.6% | T/C (P388 [38]): 123% | Activity (Mus musculus [39]): -8.2%
